IC50, inhibition and viability data for 23 molecules are collected here from ChEMBL document CHEMBL3856218, “Polycyclic Polyprenylated Acylphloroglucinol Congeners from Hypericum scabrum” (J Nat Prod, 2016).

Experiment [1] is described as follows: Inhibition of glutamate transporter (unknown origin) assessed as suppression of synaptosomal uptake of L-glutamate. The arrangement: species or system Homo sapiens.
Experiment [2] can be described thus: Inhibition of GABA transporter (unknown origin) assessed as suppression of synaptosomal uptake of GABA. The arrangement: species or system Homo sapiens.
The target of experiment [3] is Sodium-dependent noradrenaline transporter (Homo sapiens, UniProt P23975). The experiment can be described thus: Inhibition of norepinephrine transporter (unknown origin) assessed as suppression of synaptosomal uptake of norepinephrine.
Experiment [4] concerns the target Sodium-dependent dopamine transporter (Homo sapiens, UniProt Q01959). The experiment is described as follows: Inhibition of dopamine transporter (unknown origin) assessed as suppression of synaptosomal uptake of dopamine.
The nature of experiment [5]: Cytotoxicity against human Bel7402 cells at 10^-5 M by MTT assay relative to control. It counts as functional. As to conditions: Bel-7402.
Experiment [6] in a line: Cytotoxicity against human HCT8 cells at 10^-5 M by MTT assay relative to control. The experiment is classed as functional. As to conditions: HCT-8.
The nature of experiment [7]: Cytotoxicity against human A549 cells at 10^-5 M by MTT assay relative to control. It counts as functional.
The nature of experiment [8]: Neuroprotective activity against glutamate-induced toxicity in human SK-N-SH cells assessed as cell viability at 10 uM after 24 hrs by MTT assay (reference value: 61.9 +/- 0.9%). The experiment is classed as functional. As to conditions: read-out: Activity.
The nature of experiment [9]: Hepatoprotective activity in human HepG2 cells assessed as inhibition of paracetamol-induced cell damage at 10 uM preincubated for 1 hr followed by paracetamol addition measured after 24 hrs by MTT assay relative to control. The experiment is classed as functional. The method in brief: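 HepG2 cells damaged with paracetamol, test agents at 10 μM, with bicyclol (10 μM) as the positive control. Viability was read by MTT colorimetric assay and expressed as % of normal, and inhibition as % of paracetamol control. Values are mean ± SD, n = 3 (normal and control wells n = 6).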

Experiment [10] deals with Sodium-dependent serotonin transporter (Homo sapiens, UniProt P31645). The experiment is described as follows: Inhibition of serotonin transporter (unknown origin) assessed as suppression of synaptosomal uptake of serotonin.

pIC50: −log10 of the molar value.

Chain of Sodium-dependent dopamine transporter (Q01959 whole entry): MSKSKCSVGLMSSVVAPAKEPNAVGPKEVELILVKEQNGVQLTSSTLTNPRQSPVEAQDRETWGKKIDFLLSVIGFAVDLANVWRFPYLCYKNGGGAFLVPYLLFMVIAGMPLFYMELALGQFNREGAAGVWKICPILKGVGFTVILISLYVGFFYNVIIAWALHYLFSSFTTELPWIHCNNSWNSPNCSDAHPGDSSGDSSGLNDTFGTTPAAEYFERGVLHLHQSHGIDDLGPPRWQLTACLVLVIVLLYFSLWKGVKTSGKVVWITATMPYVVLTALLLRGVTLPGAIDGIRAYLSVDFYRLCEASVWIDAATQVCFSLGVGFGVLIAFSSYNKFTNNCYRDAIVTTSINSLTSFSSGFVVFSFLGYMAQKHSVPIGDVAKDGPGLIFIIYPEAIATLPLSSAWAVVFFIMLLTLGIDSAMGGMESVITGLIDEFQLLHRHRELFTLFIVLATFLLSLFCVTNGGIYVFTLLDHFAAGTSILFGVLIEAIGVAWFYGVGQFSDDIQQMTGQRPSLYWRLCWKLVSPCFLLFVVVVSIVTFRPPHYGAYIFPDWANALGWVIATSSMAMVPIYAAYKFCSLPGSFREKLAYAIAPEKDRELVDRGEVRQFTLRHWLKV
Chain of Sodium-dependent noradrenaline transporter (P23975 whole entry): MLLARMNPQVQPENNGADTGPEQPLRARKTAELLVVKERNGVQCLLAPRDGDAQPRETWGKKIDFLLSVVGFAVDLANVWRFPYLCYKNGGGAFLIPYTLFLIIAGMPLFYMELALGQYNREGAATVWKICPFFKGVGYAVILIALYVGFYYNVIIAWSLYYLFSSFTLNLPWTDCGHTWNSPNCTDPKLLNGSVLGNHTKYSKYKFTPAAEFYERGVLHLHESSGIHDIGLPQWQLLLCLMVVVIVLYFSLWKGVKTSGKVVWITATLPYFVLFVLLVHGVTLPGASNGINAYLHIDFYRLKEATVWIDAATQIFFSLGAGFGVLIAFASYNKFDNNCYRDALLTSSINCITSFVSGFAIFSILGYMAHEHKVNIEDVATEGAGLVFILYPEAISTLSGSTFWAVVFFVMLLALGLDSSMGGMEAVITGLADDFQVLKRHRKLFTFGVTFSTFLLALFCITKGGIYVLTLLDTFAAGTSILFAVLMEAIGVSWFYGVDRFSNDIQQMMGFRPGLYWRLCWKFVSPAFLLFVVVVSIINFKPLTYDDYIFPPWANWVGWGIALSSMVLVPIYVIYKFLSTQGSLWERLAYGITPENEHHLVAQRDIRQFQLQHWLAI
Chain of Sodium-dependent serotonin transporter (P31645 whole entry): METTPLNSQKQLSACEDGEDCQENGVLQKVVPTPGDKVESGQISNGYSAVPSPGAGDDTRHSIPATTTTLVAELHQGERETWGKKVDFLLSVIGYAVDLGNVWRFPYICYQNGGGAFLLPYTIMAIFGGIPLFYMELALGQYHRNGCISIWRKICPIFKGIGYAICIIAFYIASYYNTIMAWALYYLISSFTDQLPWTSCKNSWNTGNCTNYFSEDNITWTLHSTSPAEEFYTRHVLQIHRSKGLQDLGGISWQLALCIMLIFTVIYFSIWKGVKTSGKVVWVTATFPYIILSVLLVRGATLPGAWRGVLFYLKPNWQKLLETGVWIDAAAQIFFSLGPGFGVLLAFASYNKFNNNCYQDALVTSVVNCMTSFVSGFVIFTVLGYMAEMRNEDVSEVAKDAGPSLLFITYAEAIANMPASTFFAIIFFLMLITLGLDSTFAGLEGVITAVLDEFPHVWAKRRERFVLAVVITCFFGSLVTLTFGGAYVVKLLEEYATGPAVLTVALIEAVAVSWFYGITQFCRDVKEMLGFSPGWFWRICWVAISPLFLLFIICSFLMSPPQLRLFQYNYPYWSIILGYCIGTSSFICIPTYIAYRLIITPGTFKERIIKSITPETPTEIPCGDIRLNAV

Consider `CC(C)=CCC[C@]1(C)[C@@H](CC=C(C)C)C[C@]2(CC=C(C)C)C(=O)C(CC=C(C)C)=C(O)[C@@]1(C(=O)C(C)C)C2=O`, for which the pIC50 in experiment [1], in experiment [2], in [3] and in experiment [4] was 5.70 throughout.
With `CC(C)=CCC1=C2O[C@@H](C(C)(C)OO)C[C@@]23C[C@H](CC=C(C)C)C(C)(C)[C@@](C(=O)c2ccccc2)(C1=O)C3=O`, the inhibition at 10 µM in experiment [5] was 18.4%; in [6], -32.2%; in experiment [7] it was 14.6%.
For `CC[C@@H](C)C(=O)[C@]12C(=O)[C@]3(C)C[C@H](CC=C(C)C)[C@@]1(C)CC[C@H](C(C)(C)O)OC2=C(CC=C(C)C)C3=O`, the viability at 10 µM in experiment [8] turned out to be 70.8%. In addition, the inhibition at 10 µM in experiment [9] is 24.9%; in [5], 8.64%; in experiment [6], -41.2%; in experiment [7], 8.65%.
As to `CC(C)=CC[C@H]1C[C@]2(CC=C(C)C)C(=O)C(C(=O)c3ccccc3)=C3O[C@H](C(C)(C)O)C[C@]3(C2=O)C1(C)C`, the viability at 10 µM in experiment [8] was 73.5%. Also, the values for the inhibition at 10 µM in experiment [5], in experiment [6] and in experiment [7] were 1.05%, 3.04% and 10.7%, respectively.
Turning to `CC(C)=CC[C@H]1C[C@@]2(C)C(=O)[C@](C(=O)c3ccccc3)(C(=O)C3=C2O[C@H](C(C)(C)O)C3)[C@]1(C)CCCC(C)C`, in experiment [8], the viability at 10 µM is 83%.
Consider `CC(C)=CCC[C@]1(C)[C@@H](CC=C(C)C)CC2(C)C(=O)[C@@]3(CC=C(C)C)O[C@]2(O)[C@]1(C(=O)C(C)C)C3=O` (some centres not stated), for which the inhibition at 10 µM in [9] came to 25.8%.
The same measure, in the same setting: then `CC(C)=CC[C@H]1C[C@@]2(CC=C(C)C)C(=O)[C@](C(=O)c3ccccc3)(C(=O)C3=C2O[C@@H](C(C)(C)O)C3)[C@]1(C)CCCC(C)C`, with 10.3%; and `CC(C)=CC[C@H]1C[C@@]2(C)C(=O)[C@](C(=O)C(C)C)(C(=O)C3=C2O[C@@H](C(C)(C)O)C3)[C@]1(C)CCCC(C)C`, with 23.3%.
For `CC(C)=CCC1=C2OCC[C@@]23C[C@H](CC=C(C)C)C(C)(C)[C@@](C(=O)c2ccccc2)(C1=O)C3=O`, the inhibition at 10 µM in experiment [5] is -1.32%; in [6], 14.4%; in experiment [7], 1.46%.
Turning to `CC(C)=CC[C@H]1CC(C)=C2OC(C)(C)[C@@H]3CC[C@@]1(C)[C@]23C(=O)C(C)C`, the inhibition at 10 µM in experiment [9] is 15.9%.
Regarding `CC(C)=CC[C@H]1C[C@@]2(C)C(=O)[C@](C(=O)C(C)C)(C(=O)C3=C2O[C@H](C(C)(C)O)C3)[C@]1(C)CCCC(C)C`, the viability at 10 µM in experiment [8] is 71.6%.
Take `CC[C@H](C)C(=O)C12C(=O)[C@]3(CC=C(C)C)O[C@@]1(O)C(C)(C[C@H](CC=C(C)C)[C@@]2(C)CCC=C(C)C)C3=O` (some centres not stated): the viability at 10 µM in [8] was 72.1%. Also, the inhibition at 10 µM is 36.7% in [9], -3.16% in experiment [5], -25.9% in experiment [6] and 19% in [7].
Take `CC(C)=CC[C@H]1C[C@]2(C)C(=O)C3=C(O[C@H](C(C)(C)O)C3)[C@@](C(=O)C(C)C)(C2=O)[C@]1(C)CCCC(C)C`: the viability at 10 µM in experiment [8] worked out at 75.4%.
`CC(C)=CCC[C@]1(C)[C@@H](CC=C(C)C)CC2(CC=C(C)C)C(=O)[C@@]3(CC=C(C)C)O[C@]2(O)[C@]1(C(=O)C(C)C)C3=O` (some centres not stated): the inhibition at 10 µM in experiment [9] worked out at 14%.
Turning to `CC[C@H](C)C(=O)[C@@H]1C(=O)[C@@](C)(O)[C@@H](CC=C(C)C)C[C@@]1(C)CCC=C(C)C`, the inhibition at 10 µM is 30.5% in experiment [9], 3.31% in experiment [5], -24.4% in experiment [6] and -13.6% in experiment [7].
The matching figures for `CC(C)=CCC1=C2O[C@@H](C(C)(C)O)CC[C@]3(C)[C@@H](CC=C(C)C)C[C@](C)(C1=O)C(=O)[C@]23C(=O)C(C)C`: 6.1%, 19.4%, -37.1% and 0.36%.
For the molecule `C=C(C)[C@@H]1C[C@@]23C[C@@H](CC=C(C)C)C(C)(C)[C@@](CC=C(C)C)(C(=O)C(C(=O)c4ccccc4)=C2O1)C3=O`, the viability at 10 µM in [8] stood at 73.1%. In addition, the inhibition at 10 µM is -0.2% in [5], -29.7% in experiment [6] and 6.64% in [7].
In the case of `CC(C)=CCC[C@]1(C)C[C@H](CC=C(C)C)[C@](C)(O)C(=O)[C@H]1C(=O)C(C)C`, the inhibition at 10 µM in experiment [5] is 14.7%; in experiment [6] it was -25.7%; in [7], 17.2%.
`CCC(C)C(=O)[C@]12C(=O)[C@](CC=C(C)C)(C[C@H](CC=C(C)C)[C@@]1(C)CCC=C(C)C)C(=O)C(CC=C(C)C)=C2O` (some centres not stated) [ADHYPERFORIN]: the negative logarithm of the IC50 (pIC50) in [10], in experiment [3] and in [4] was 5.70 in each case.
Consider `COC(=O)c1cc(OC)c2c(c1-c1c(CO)cc(OC)c3c1OCO3)OCO2` [BICYCLOL], for which, in experiment [9], the inhibition at 10 µM amounted to 19.5%.
With `O=c1[nH]cc(F)c(=O)[nH]1` [FLUOROURACIL], the inhibition at 10 µM in [5] came to 70.6%; in experiment [6], 70.4%; in experiment [7] it was 68.3%.
With `CC(C)=CC[C@@]12C[C@H]3[C@@H](C=C(C)C)[C@@](C(=O)c4ccccc4)(C1=O)C(=O)[C@@](CC=C(C)C)(C2=O)C3(C)C` [HYPERIBONE K], the viability at 10 µM in [8] worked out at 73.1%. Besides, in experiment [9], the inhibition at 10 µM came to 49%.
Take `Oc1ccc(/C=C/c2cc(O)cc(O)c2)cc1` [RESVERATROL]: the viability at 10 µM in experiment [8] was 72.6%.
